Test [1] has as its target Calcium-activated potassium channel subunit alpha-1 (Rattus norvegicus) (UniProt Q62976). As to the kind of experiment: Activation of large-conductance calcium-activated potassium channel-mediated vasorelaxation in endothelium-denuded normotensive Wistar rat thoracic aorta assessed as potassium chloride-induced contraction in presence of tetraethylammonium chloride. It is filed as tissue-based. The gist of the method:
(§1)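 Male Wistar rats (250-350 g); endothelium-denuded thoracic aortic rings in Tyrode at 37 °C, gassed 95% O2/5% CO2, isometric tension. Denudation checked with ACh 10 µM on KCl 20 mM contraction. After KCl 20 mM contraction, IbTX 100 nM or TEA 10 mM added, then cumulative 3-fold increasing compound concentrations, max 10 µM; DMSO stock diluted in water. Efficacy as % of KCl tone; pIC50; mean ± SE, 5-10 experiments.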

The target in test [2] is Calcium-activated potassium channel subunit alpha-1 (Rattus norvegicus, UniProt Q62976). As to the kind of experiment: (§2) Activation of large-conductance calcium-activated potassium channel-mediated vasorelaxation in endothelium-denuded normotensive Wistar rat thoracic aorta assessed as potassium chloride-induced contractile tension. The gist of the method:
(§3)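 Male Wistar rats (250-350 g); thoracic aortic rings, endothelium removed (confirmed by ACh 10 µM lack of relaxation), in Tyrode at 37 °C gassed 95% O2/5% CO2, isometric tension, 60 min equilibration. After stable KCl 20 mM contraction, 3-fold increasing cumulative concentrations added, up to 10 µM. Efficacy as % of KCl tone; pIC50 from half-reduction; mean ± SE of 5-10 experiments.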

Test [3] concerns the target Calcium-activated potassium channel subunit alpha-1 (Rattus norvegicus) (UniProt Q62976). As to the kind of experiment: Activation of large-conductance calcium-activated potassium channel-mediated vasorelaxation in endothelium-denuded normotensive Wistar rat thoracic aorta assessed as potassium chloride-induced contractile tension relative to NS-1619. It is filed as tissue-based.

For test [4] the target is unchanged. As to the kind of experiment: Activation of large-conductance calcium-activated potassium channel-mediated vasorelaxation in endothelium-denuded normotensive Wistar rat thoracic aorta assessed as potassium chloride-induced contraction in presence of iberiotoxin. The gist of the method: as §1
The target is the same in test [5]. The test is described as §2. The arrangement: scale not given: the % may be the effect or the level left. The procedure, abridged: as §3

The text below walks through data of ChEMBL document CHEMBL1156623, “Novel 1,4-benzothiazine derivatives as large conductance Ca2+-activated potassium channel openers” (J Med Chem, 2008).

pIC50: −log10 of the molar value. Calls of active or inactive are those of the source. The calls are words filed in the database; no cut-off is given here. Bounds are passed on as bounds.

Sequence of Calcium-activated potassium channel subunit alpha-1 (Rattus norvegicus) (Q62976 whole entry): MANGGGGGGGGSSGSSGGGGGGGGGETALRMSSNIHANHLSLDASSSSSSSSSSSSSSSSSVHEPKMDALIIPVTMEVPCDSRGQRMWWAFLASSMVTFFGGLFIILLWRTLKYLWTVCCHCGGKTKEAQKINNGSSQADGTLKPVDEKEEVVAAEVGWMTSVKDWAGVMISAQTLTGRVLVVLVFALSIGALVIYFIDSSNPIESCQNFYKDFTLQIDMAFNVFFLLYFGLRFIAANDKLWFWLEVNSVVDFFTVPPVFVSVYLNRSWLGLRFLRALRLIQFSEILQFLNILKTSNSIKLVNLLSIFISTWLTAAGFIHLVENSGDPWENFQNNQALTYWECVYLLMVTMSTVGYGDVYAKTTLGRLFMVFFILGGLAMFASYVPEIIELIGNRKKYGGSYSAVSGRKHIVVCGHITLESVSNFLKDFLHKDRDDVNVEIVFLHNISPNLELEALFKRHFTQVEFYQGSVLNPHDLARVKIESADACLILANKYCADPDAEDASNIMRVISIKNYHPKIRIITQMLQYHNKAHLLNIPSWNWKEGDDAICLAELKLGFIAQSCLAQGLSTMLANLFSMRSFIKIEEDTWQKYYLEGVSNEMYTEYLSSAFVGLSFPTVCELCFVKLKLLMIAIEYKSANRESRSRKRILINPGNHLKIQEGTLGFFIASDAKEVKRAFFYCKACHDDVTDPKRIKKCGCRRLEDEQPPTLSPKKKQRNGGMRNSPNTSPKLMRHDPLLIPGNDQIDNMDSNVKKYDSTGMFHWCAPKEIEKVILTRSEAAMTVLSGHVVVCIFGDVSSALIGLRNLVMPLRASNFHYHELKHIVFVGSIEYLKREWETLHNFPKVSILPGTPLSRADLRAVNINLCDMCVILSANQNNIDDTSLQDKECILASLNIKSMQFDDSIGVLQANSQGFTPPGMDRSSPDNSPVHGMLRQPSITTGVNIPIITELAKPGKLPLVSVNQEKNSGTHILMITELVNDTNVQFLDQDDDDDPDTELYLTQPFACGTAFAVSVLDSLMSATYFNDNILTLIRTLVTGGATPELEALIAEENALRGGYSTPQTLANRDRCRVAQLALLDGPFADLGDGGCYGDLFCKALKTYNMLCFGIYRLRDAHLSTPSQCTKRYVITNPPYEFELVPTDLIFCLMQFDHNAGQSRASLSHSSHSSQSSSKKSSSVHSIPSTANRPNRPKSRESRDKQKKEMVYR
Sequence of Calcium-activated potassium channel subunit alpha-1 (Q62976 whole entry): as above

On to `COc1ccc(Br)cc1C1Sc2ccc(C(F)(F)F)cc2NC1=O` (centres undefined), for which the result in test [1] and in test [4] was inactive. Moreover, the pIC50 – broadly, the negative decadic logarithm of the IC50, by convention in mol/L – in test [2] was 7.40. The Emax (as a rule, the size of the effect at its maximum, as opposed to the concentration needed) in test [3] was 77%.
Regarding `COc1ccc(Br)cc1C1Sc2ccc(C(F)(F)F)cc2N(C)C1=O` (centres undefined), in test [1], the outcome was inactive. Besides, the pIC50 in test [2] was 6.21. Further, in test [3], the maximal response (Emax) worked out at 67%.
In the case of `O=c1[nH]c2cc(C(F)(F)F)ccc2n1-c1cc(C(F)(F)F)ccc1O`, the pIC50 in test [2] was 5.30.
In the case of `COc1ccc(Br)cc1C1CNc2cc(C(F)(F)F)ccc2S1` (centres undefined), in test [5], the Activity was less than 50%. Further, the Emax in test [3] is less than 25%.
As to `O=C1Nc2cc(C(F)(F)F)ccc2SC1c1cc(Cl)ccc1O` (centres undefined), the Activity in test [5] was less than 50%.
Regarding `COc1ccccc1C1CNc2cc(C(F)(F)F)ccc2S1` (centres undefined), the pIC50 in test [2] is 4.65. Besides, the Emax in test [3] was 100%.
For `COc1ccc(Br)cc1C1C(=O)Nc2cc(C(F)(F)F)ccc2[S+]1[O-]` (centres undefined), in test [5], the Activity is less than 50%. Besides, the Emax in test [3] worked out at 34%.
Turning to `O=C1Nc2ccccc2SC1c1ccccc1` (centres undefined), in test [5], the Activity was less than 50%. In addition, the Emax in test [3] is 42%.
For the compound `COc1ccc(Br)cc1[C@@H](O)[C@H]1Sc2ccc(C(F)(F)F)cc2NC1=O` (relative stereo), the pIC50 in test [2] was 5.20. The Emax in test [3] was found to be 70%.
Consider `O=C1Nc2cc(C(F)(F)F)ccc2SC1c1ccccc1` (centres undefined), for which, in test [5], the Activity was less than 50%. In test [3], the Emax turned out to be 39%.
Turning to `COc1c(Br)cc(Br)cc1C1Sc2ccc(C(F)(F)F)cc2NC1=O` (centres undefined), in test [2], the pIC50 is 4.30. Also, in test [3], the maximal effect (Emax) was 75%.
Regarding `O=C1Nc2cc(C(F)(F)F)ccc2SC1c1cc(Br)ccc1O` (centres undefined), the Activity in test [5] is less than 50%. The Emax in test [3] is 44%.
In the case of `COc1ccc(Br)cc1C1Sc2ccccc2NC1=O` (centres undefined), in test [2], the pIC50 is 4.80. Also, in test [3], the Emax amounted to 100%.
On to `COc1ccc(Br)cc1C1Sc2ccc(C(F)(F)F)cc2NC1=S` (centres undefined), for which, in test [5], the Activity was less than 50%. Besides, in test [3], the Emax was 26%.
